According to ChEMBL document CHEMBL2040743, “Pipestelides A-C: cyclodepsipeptides from the Pacific marine sponge Pipestela candelabra” (J Nat Prod, 2012):

Experiments:
KB [1] = assay: Inhibition of cell proliferation of human KB cells at 10 uM after 72 hrs by CellTiter assay; assay type: functional
In short: (§1)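 KB cells from NCI grown in D-MEM with 10% fetal calf serum and antibiotics under 5% CO2. 600 cells/well, compound in DMSO added 24 h after seeding (1% DMSO final), exposure 72 h. MTS reagent for 3 h at 37 °C, A490. % inhibition = (1 − OD treated/OD DMSO control) × 100, mean ± SE of triplicates.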

KB [2] = assay: Growth inhibition of human KB cells after 72 hrs by CellTiter 96 assay; assay type: functional, cell-based
In short: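 NCI KB cells in D-MEM with 10% fetal calf serum and antibiotics, 5% CO2. 600 cells/well, dosed 24 h after plating from DMSO stocks, 1% DMSO final. Tested from 5 nM to 100 μM for 72 h, then 3 h at 37 °C with MTS reagent and A490 read. IC50 taken from separate duplicate experiments, values given individually.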

KB [3] = assay: Inhibition of cell proliferation of human KB cells at 1 uM after 72 hrs by CellTiter 96 assay; assay type: functional; in short: as §1

IC50 (KB [2])	SMILES	inhibition at 10 µM (KB [1])	inhibition at 1 µM (KB [3])
0.121 µM	C/C1=C\[C@H](C)C[C@H](C)OC(=O)C[C@H](c2ccc(O)cc2)NC(=O)[C@@H](Cc2c(Br)[nH]c3ccccc23)N(C)C(=O)[C@H](CO)NC(=O)[C@@H](C)C1 [JASPAMIDE E]	100%	100%
3.35 µM	C/C1=C\[C@H](C)C[C@H](C)OC(=O)C[C@H](c2ccc(O)cc2)NC(=O)[C@@H](Cc2c(Br)[nH]c3ccccc23)N(C)C(=O)[C@H](C)NC(=O)[C@@H](C)C1O (stereo partly drawn) [JASPAMIDE K]	100%	100%
0.214 µM	C[C@@H]1NC(=O)[C@@H](C)C/C(CO)=C/[C@H](C)C[C@H](C)OC(=O)C[C@H](c2ccc(O)cc2)NC(=O)[C@@H](Cc2c(Br)[nH]c3ccccc23)N(C)C1=O [JASPAMIDE L]	99%	100%
–	C=C1C[C@H](C)C(=O)N[C@@H](C)C(=O)N(C)[C@H](Cc2c(Br)[nH]c3ccccc23)C(=O)N[C@@H](c2ccc(O)cc2)CC(=O)O[C@@H](C)C[C@@H](C)[C@H]1O [JASPLAKINOLIDE CA]	80%	0%
–	C=C1C[C@H](C)C(=O)N[C@@H](C)C(=O)N(C)[C@H](Cc2c(Br)[nH]c3ccccc23)C(=O)N[C@@H](c2ccc(O)cc2)CC(=O)O[C@@H](C)C[C@@H](C)[C@@H]1O [JASPLAKINOLIDE CB]	100%	75%
–	C/C(=C\[C@H](C)C[C@H](C)O)C[C@H](C)C(=O)N[C@@H](C)C(=O)N(C)[C@H](Cc1c(Br)[nH]c2ccccc12)C(=O)N[C@H](CC(=O)O)c1ccc(O)cc1 [JASPLAKINOLIDE Z1]	30%	–
0.1 µM	C/C1=C\[C@H](C)C[C@H](C)OC(=O)C[C@H](c2ccc(O)c(Br)c2)NC(=O)[C@@H](Cc2c(Br)[nH]c3ccccc23)N(C)C(=O)[C@H](C)NC(=O)[C@@H](C)C1 [PIPESTELIDE A]	100%	100%
–	C/C1=C/[C@H](C)C(=O)N[C@@H](C)C(=O)N(C)[C@H](Cc2c(Br)[nH]c3ccccc23)C(=O)N[C@@H](c2ccc(O)cc2)CC(=O)O[C@@H](C)C[C@@H](C)[C@H]1O [PIPESTELIDE B]	100%	0%

SMILES	IC50 (KB [2])	inhibition at 10 µM (KB [1])	inhibition at 1 µM (KB [3])
CC[C@H]1NC(=O)[C@@H](C)C/C(C)=C/[C@H](C)C[C@H](C)OC(=O)C[C@H](c2ccc(O)cc2)NC(=O)[C@@H](Cc2c(Br)[nH]c3ccccc23)N(C)C1=O [JASPAMIDE D]	0.0044 µM	100%	100%
C/C1=C\[C@H](C)C[C@H](C)OC(=O)C[C@H](c2ccc(O)cc2)NC(=O)[C@@H](Cc2c(Br)[nH]c3ccccc23)N(C)C(=O)[C@H](C)NC(=O)[C@@H](C)C1 [JASPAMIDE]	0.013 µM	100%	99%
C=C1C[C@H](C)C(=O)N[C@@H](C)C(=O)N(C)[C@H](Cc2c(Br)[nH]c3ccccc23)C(=O)N[C@@H](c2ccc(O)cc2)CC(=O)O[C@@H](C)C[C@@H](C)C1=O [JASPLAKINOLIDE B]	0.029 µM	99%	99%
